Published values collected from several papers.
Compare with care: the assays were run in different laboratories.
Organism: Staphylococcus aureus
Read-out: microbial growth

| Structure (SMILES) | method | strain | setting | MIC |
| --- | --- | --- | --- | --- |
| COc1ccc(C=NNC(=O)CSc2nc3c(C)cccc3c(=O)n2-c2ccccc2)cc1OS(C)(=O)=O | broth dilution | – | – | 12.5 mg/L |
| CC(=O)c1ccc2cc(S(=O)(=O)Nc3ccc(Br)cc3)ccc2c1 | broth dilution | ATCC25923 | – | 20000 mg/L |
| CCCCCCCCCCCC[N+](C)(C)Cc1ccccc1 | – | ATCC33591 MRSA | drug-resistant strain | 32 µM |
| CCCCCCC#Cc1cncc(-c2nnc(SCc3cc([N+](=O)[O-])cc([N+](=O)[O-])c3)n2C2CCNCC2)c1 | broth dilution | MRSA | – | 8 mg/L |
| COc1c(N2C[C@@H]3CCCN[C@@H]3C2)c(F)cc2c(=O)c(C(=O)O)cn(C3CC3)c12 | broth dilution | ATCC33591 MRSA | – | 0.125 mg/L |
| [H]/N=C(\N/C(=N/[H])NCCCCCCNC(=N)NC(=N)Nc1ccc(Cl)cc1)Nc1ccc(Cl)cc1 | – | ATCC33591 MRSA | drug-resistant strain | 1 µM |
| CC(=O)NC[C@H]1CN(c2ccc(N3CCOCC3)c(F)c2)C(=O)O1 | broth dilution | ATCC29213 | – | 1 mg/L |
| COc1c(N2C[C@@H]3CCCN[C@@H]3C2)c(F)cc2c(=O)c(C(=O)O)cn(C3CC3)c12 | agar dilution | ATCC25923 | – | 0.0625 mg/L |
| CC(=O)C1=NN(c2ccc([N+](=O)[O-])cc2)C(=C(C#N)C(=O)c2ccc(Nc3cnccn3)cc2)S1 | broth dilution | ATCC25923 | – | 6.25 mg/L |
| COc1cccc(OC)c1C(=O)N[C@@H]1C(=O)N2[C@@H]1SC(C)(C)[C@@H]2C(=O)O | broth dilution | USA300 | – | > 64 mg/L |
| CC(=O)OCC1=C(C(=O)O)N2C(=O)[C@@H](NC(=O)Cc3cccs3)[C@H]2SC1 | broth dilution | ATCC25923 | – | 6.25 mg/L |
| CC[C@H]1OC(=O)[C@H](C)[C@@H](O[C@H]2C[C@@](C)(OC)[C@@H](O)[C@H](C)O2)[C@H](C)[C@@H](O[C@@H]2O[C@H](C)C[C@H](N(C)C)[C@H]2O)[C@](C)(O)C[C@@H](C)C(=O)[C@H](C)[C@@H](O)[C@]1(C)O | broth dilution | ATCCBAA44 BAA44 | – | > 64 mg/L |
| Cc1cc(O)cc(Nc2nnc(-c3n[nH]c4ccc(C)cc34)s2)c1 | – | ATCC29213 | – | 87.6 mg/L |
| CC[C@H]1OC(=O)[C@H](C)[C@@H](O[C@H]2C[C@@](C)(OC)[C@@H](O)[C@H](C)O2)[C@H](C)[C@@H](O[C@@H]2O[C@H](C)C[C@H](N(C)C)[C@H]2O)[C@](C)(O)C[C@@H](C)/C(=N\OCOCCOC)[C@H](C)[C@@H](O)[C@]1(C)O | agar dilution | ATCC29213 | – | 4 mg/L |
| N#CC(C#N)=C1SC(C(=O)c2ccc(Nc3cnccn3)cc2)=NN1c1ccccc1 | broth dilution | ATCC25923 | – | 50 mg/L |
| CCCCCCC#Cc1cncc(-c2nnc(SCc3cc([N+](=O)[O-])cc([N+](=O)[O-])c3)n2CCCN)c1 | broth dilution | MRSA | – | 8 to 16 mg/L |
| CC(=O)NC[C@H]1CN(c2ccc(N3CCOCC3)c(F)c2)C(=O)O1 | agar dilution | ATCC43300 | – | 2 mg/L |
| CCC[C@@H]1C[C@@H](C(=O)N[C@@H]([C@H]2O[C@H](SC)[C@H](O)[C@@H](O)[C@H]2O)[C@@H](C)O)N(C)C1 | broth dilution | USA300 | – | 2 mg/L |
| COc1cc2cc(CNCCN3CCN(C)CC3)c(SCc3ccccc3)nc2c(OC)c1OC | broth dilution | – | – | 128 mg/L |
| CCCCCCC#Cc1cncc(-c2nnc(SCc3cc([N+](=O)[O-])cc([N+](=O)[O-])c3)n2CCOC2OC(CN)C(O)C2O)c1 (stereo not drawn) | broth dilution | MRSA | – | > 64 mg/L |
| CN[C@H](CC(C)C)C(=O)N[C@H]1C(=O)N[C@@H](CC(N)=O)C(=O)N[C@H]2C(=O)N[C@H]3C(=O)N[C@H](C(=O)N[C@H](C(=O)O)c4cc(O)cc(O)c4-c4cc3ccc4O)[C@H](O)c3ccc(c(Cl)c3)Oc3cc2cc(c3O[C@@H]2O[C@H](CO)[C@@H](O)[C@H](O)[C@H]2O[C@H]2C[C@](C)(N)[C@H](O)[C@H](C)O2)Oc2ccc(cc2Cl)[C@H]1O | broth dilution | ATCC29213 | – | 0.67 µM |
| O=C(N[C@H](CO)[C@H](O)c1ccc([N+](=O)[O-])cc1)C(Cl)Cl | broth dilution | – | – | 64 mg/L |
| Cc1ccc2[nH]nc(-c3nnc(Nc4ccc(C(F)(F)F)cc4)s3)c2c1 | – | ATCC29213 | – | 14.4 mg/L |
| COc1cc2cc(CNCCC3CCN(C4CCCC4)CC3)c(SCc3ccccc3)nc2c(OC)c1OC | broth dilution | – | – | > 128 mg/L |
| Cc1ccc2[nH]nc(-c3nnc(Nc4ccc(Br)cc4)s3)c2c1 | – | ATCC29213 | – | 154 mg/L |
| CCCCCCC#Cc1cncc(-c2nnc(SCc3cc(C(F)(F)F)cc(C(F)(F)F)c3)n2CCCN)c1 | broth dilution | ATCC29213 | – | 4 mg/L |
| C=C[C@]1(C)C[C@@H](OC(=O)CS[C@@H]2C[C@H]3CC[C@@H](C2)N3C)[C@]2(C)[C@H](C)CC[C@]3(CCC(=O)[C@H]32)[C@@H](C)[C@@H]1O | agar dilution | ATCC29213 | – | 0.0625 mg/L |
| CC(=O)NC[C@H]1CN(c2ccc(N3CCOCC3)c(F)c2)C(=O)O1 | broth dilution | USA300 | – | 1 mg/L |
| CN[C@H](CC(C)C)C(=O)N[C@H]1C(=O)N[C@@H](CC(N)=O)C(=O)N[C@H]2C(=O)N[C@H]3C(=O)N[C@H](C(=O)N[C@H](C(=O)O)c4cc(O)cc(O)c4-c4cc3ccc4O)[C@H](O)c3ccc(c(Cl)c3)Oc3cc2cc(c3O[C@@H]2O[C@H](CO)[C@@H](O)[C@H](O)[C@H]2O[C@H]2C[C@](C)(N)[C@H](O)[C@H](C)O2)Oc2ccc(cc2Cl)[C@H]1O | agar dilution | ATCC25923 | – | 0.5 mg/L |
| Brc1ccc2nc(SCc3ccccc3)c(CNCc3ccc(CN4CCCC4)cc3)cc2c1 | broth dilution | – | – | 32 mg/L |
